The record followed here is ChEMBL document CHEMBL1152148, “Exploring 8-benzyl pteridine-6,7-diones as inhibitors of glutamate racemase (MurI) in gram-positive bacteria” (Bioorg Med Chem Lett, 2008).

Data set [1] can be described thus: Inhibition of Staphylococcus aureus murI assessed as effect on conversion of D-glutamate to L-glutamate at pH 8.0 by HPLC. The essentials: (§1)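 IC50 determined against the MurI isozyme at pH 8 in Tris buffer containing polyethylene glycol, dithiothreitol and D-glutamate substrate. Conversion of D- to L-glutamate was followed by HPLC, with chiral separation of the glutamate enantiomers on a D-penicillamine column.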

For the next data set, the system named is Staphylococcus aureus. The data set can be described thus: Antibacterial activity against Staphylococcus aureus by NCCLS method. In kind it is functional.
A short description of data set [2]: Solubility in Tris buffer at pH 8.0 by nephelometry. The data set is classed as physicochemical. The essentials: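 Solubility was determined by nephelometry in the assay medium.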
The target in another data set is T1, Glutamate racemase (Enterococcus faecalis (strain ATCC 700802 / V583), UniProt Q836J0).
T1 sequence (Q836J0 whole entry): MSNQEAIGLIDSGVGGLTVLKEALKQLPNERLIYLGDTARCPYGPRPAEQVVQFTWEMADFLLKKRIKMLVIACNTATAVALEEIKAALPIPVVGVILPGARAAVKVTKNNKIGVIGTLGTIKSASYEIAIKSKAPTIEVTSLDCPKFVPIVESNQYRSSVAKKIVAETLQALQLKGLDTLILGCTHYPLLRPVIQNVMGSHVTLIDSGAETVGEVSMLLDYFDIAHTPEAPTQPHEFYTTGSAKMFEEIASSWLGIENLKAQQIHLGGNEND
The data set can be described thus: Inhibition of Enterococcus faecalis murI assessed as effect on conversion of D-glutamate to L-glutamate at pH 8.0 by HPLC. The method, boiled down: as §1

A short description of data set [3]: Inhibition of Enterococcus faecium murI assessed as effect on conversion of D-glutamate to L-glutamate at pH 8.0 by HPLC.

≈ marks a conversion by molar mass, not a printed value. Where only a bound is given, the exact number is not on record here.

`CCCCSc1nc(N)c2[nH]c(=O)c(=O)n(Cc3ccc(Cl)c(Cl)c3)c2n1`: the half-inhibitory concentration (IC50) in data set [1] was less than 1.5 µM; at Glutamate racemase it was 0.65 µM. Moreover, the MIC in the data set with Staphylococcus aureus is more than 64 mg/L. Moreover, the kinetic solubility in data set [2] amounted to 3.1 µM (≈ 1.32 µg/mL).

On to `Nc1nc(SCCc2ccccc2)nc2c1[nH]c(=O)c(=O)n2Cc1ccccc1`, for which the IC50 in data set [1] came out at 11 µM; on Glutamate racemase, 50 µM. This compound also displayed a kinetic solubility in data set [2] of 3 µM (≈ 1.22 µg/mL).

Take `CCCCSc1nc(N)c2[nH]c(=O)c(=O)n(CCCC)c2n1`: the MIC against Staphylococcus aureus is more than 64 mg/L. The same compound yielded a kinetic solubility in data set [2] of 25 µM (≈ 8.09 µg/mL). At Glutamate racemase, the half-inhibitory concentration (IC50) came out at 11 µM.

Consider `CCCCSc1nc(N)c2[nH]c(=O)c(=O)n(Cc3cc(OC)cc(OC)c3)c2n1`, for which the IC50 came out at 14 µM in data set [1] and 1.7 µM on Glutamate racemase. In the data set on Staphylococcus aureus, this compound registered a minimum inhibitory concentration (MIC) of more than 64 mg/L. Moreover, the solubility (kinetic) in data set [2] came out at 50 µM (≈ 20.9 µg/mL).

With `CCCCSc1nc(NCCN2CCOCC2)c2[nH]c(=O)c(=O)n(Cc3ccc(F)cc3)c2n1`, the figures for the IC50 (in data set [1]; at Glutamate racemase) were 25 µM and 2.5 µM, respectively. The compound further showed a minimal inhibitory concentration (MIC) against Staphylococcus aureus of 64 mg/L (≈ 131 µM). The compound further displayed a solubility (kinetic) in data set [2] of 50 µM (≈ 24.4 µg/mL).

As for `CCCCSc1nc(N2CCN(C)CC2)c2[nH]c(=O)c(=O)n(Cc3ccc(F)cc3)c2n1`, the IC50 in data set [1] is 21 µM; on Glutamate racemase, 6.1 µM. The lowest concentration to inhibit growth with Staphylococcus aureus (MIC) was 16 mg/L (≈ 34.9 µM). The same compound showed a kinetic solubility in data set [2] of 25 µM (≈ 11.5 µg/mL).

`CCCCSc1nc(N)c2[nH]c(=O)c(=O)n(Cc3ccc(F)cc3)c2n1`: the figures for the IC50 (in data set [1]; at Glutamate racemase) were 5.1 µM and 3.5 µM, respectively. In the data set on Staphylococcus aureus, this compound displayed a minimum inhibitory concentration (MIC) of more than 64 mg/L. The same compound showed a solubility (kinetic) in data set [2] of 32 µM (≈ 12 µg/mL).

With `CCCCSc1nc(N)c2[nH]c(=O)c(=O)n(Cc3ccccc3)c2n1`, the IC50 in data set [1] came to 6.4 µM; at Glutamate racemase, 2.4 µM. Further, the MIC with Staphylococcus aureus is more than 64 mg/L. In data set [2], this compound yielded a kinetic solubility of 25 µM (≈ 8.94 µg/mL).

In the case of `Nc1nc(SC2CCCC2)nc2c1[nH]c(=O)c(=O)n2Cc1ccccc1`, the values for the IC50 (in data set [1]; at Glutamate racemase) were 52 µM and 1.9 µM, respectively. In the data set on Staphylococcus aureus, this compound yielded an MIC of more than 64 mg/L. This compound also showed a kinetic solubility in data set [2] of 12 µM (≈ 4.43 µg/mL).

In the case of `Nc1nc(SCc2ccccc2)nc2c1[nH]c(=O)c(=O)n2Cc1ccccc1`, the concentration for half-maximal inhibition (IC50) in data set [1] stood at 7.6 µM; at Glutamate racemase it was 21 µM. Also, the kinetic solubility in data set [2] turned out to be 3 µM (≈ 1.17 µg/mL).

`CCCCSc1nc(NC)c2[nH]c(=O)c(=O)n(Cc3ccc(F)cc3)c2n1`: the IC50 was determined as 3.8 µM in data set [1] and 0.9 µM on Glutamate racemase. The compound also yielded an MIC against Staphylococcus aureus of 8 mg/L (≈ 20.5 µM). The kinetic solubility in data set [2] amounted to 25 µM (≈ 9.74 µg/mL).

For the compound `CCCCSc1nc(N)c2[nH]c(=O)c(=O)n(Cc3c(F)cccc3F)c2n1`, the IC50 in data set [1] was found to be 3.1 µM; at Glutamate racemase, 1.5 µM. In the data set on Staphylococcus aureus, this compound displayed an MIC of more than 64 mg/L. Moreover, the solubility (kinetic) in data set [2] was determined as 50 µM (≈ 19.7 µg/mL).

`CCCCSc1nc(N)c2ncn(Cc3ccc([N+](=O)[O-])cc3)c2n1`: the IC50 in data set [1] was more than 400 µM; on Glutamate racemase, 7 µM; in data set [3] it was 18 µM. The kinetic solubility in data set [2] came to 10 µM (≈ 3.58 µg/mL).

Regarding `CCCCSc1nc(N2CC(O)C2)c2[nH]c(=O)c(=O)n(Cc3ccc(F)cc3)c2n1`, the IC50 was 4 µM in data set [1] and 2.1 µM at Glutamate racemase. In the data set on Staphylococcus aureus, this compound had an MIC of more than 64 mg/L. In data set [2], the kinetic solubility stood at 1.6 µM (≈ 0.69 µg/mL).

`CCCCSc1nc(N(C)C)c2[nH]c(=O)c(=O)n(Cc3ccc(F)cc3)c2n1`: the lowest concentration to inhibit growth in the data set on Staphylococcus aureus (MIC) was 4 mg/L (≈ 9.91 µM). In data set [2], this compound had a kinetic solubility of 0.8 µM (≈ 0.323 µg/mL). At Glutamate racemase, the IC50 was 1.1 µM.

In general, IC50 refers to the concentration needed to halve the response being measured. The term MIC denotes the lowest concentration found to suppress growth. Low readings indicate a more susceptible organism, high ones a less susceptible organism. As usually defined, the kinetic solubility is solubility judged after dilution from a stock solution rather than from solid.
